From PubChem
In the library only some 3.7% were active in any assay of this set; here they are far more common.
KCNK9 inh – KCNK9 potassium channel inhibitors, primary screen, HEK293 cells, thallium flux. Potassium channel subfamily K member 9 (Homo sapiens), Q9NPC2. FluxOR thallium flux fluorescence; stronger effect = lower value. B-score at 10 µM. 310,000 compounds, 1.2% hits. AID 488922, 2010;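 active = ratio B-score over 3 SD below the library mean, with starting fluorescence within 5 SD of its mean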;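 also: negative B-score means less thallium flux so channel inhibition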
KCNQ1 pot – potentiators or activators of KCNQ1 channel, primary screen, cell-based, thallium flux, high-throughput; 310,000 compounds, 0.35% hits; B-score at 10 µM; Potassium voltage-gated channel subfamily KQT member 1 (Homo sapiens), P51787; AID 2648, 2010; CHO-K1 KCNQ1, thallium flux FluxOR fluorescence; stronger effect = higher value;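 active = fluorescence ratio B-score, a plate-corrected score, at least three library SD, with initial intensity B-score within 5 SD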
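Doses: Single concentration per compound, DMSO matched to controls | Test system: KCNQ1-transfected CHO-K1 cells | Timing: 90 min dye loading and 20 min compound exposure, both at room temperature | Measured by: Kinetic FluxOR thallium fluorescence, 10-s 1-Hz baseline, 110-s post-stimulus read | Medium: Assay buffer with matched DMSO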
KCNK3 inh – human KCNK3 channel inhibitors, primary screen, CHO cells, FluxOR thallium flux, B-score; Potassium channel subfamily K member 3 (Homo sapiens), O14649; FluxOR fluorescence; stronger effect = lower value; B-score at 10 µM; 340,000 compounds, 0.84% hits; AID 602410, 2012;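 active = B-score under library mean minus 4 SD, starting fluorescence ratio at most library mean plus 5 SD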;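 also: more negative B-score means stronger inhibition of thallium flux through KCNK3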
Kir21 block – inhibitors of mouse Kir2.1 inward-rectifier potassium channel; Inward rectifier potassium channel 2 (Mus musculus), P35561; HEK293-Kir2.1, FluxOR thallium flux fluorescence; stronger effect = lower value; B-score at 10 µM; 310,000 compounds, 0.85% hits;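 active = fluorescence ratio B-score at or below minus 3 SD of library scores, with starting-brightness B-score within 2 SD, cut at about -4.2 in these data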;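 also: channel flux triggered by added potassium and thallium sulfate stimulus; B-score of peak minus minimum fluorescence over baseline after thallium stimulus; more negative B-score means stronger Kir2.1 block with less thallium influx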
hERG rescue – hERG rescue from dofetilide block, primary screen, cell-based, CHO-hERG, FluxOR thallium flux, dofetilide IC70; activation (rescue from dofetilide block), less the hit threshold, % at 10 µM; dofetilide IC70 present; AID 1511, 2009; Voltage-gated inwardly rectifying potassium channel KCNH2 (Homo sapiens), Q12809; 310,000 compounds, 0.51% hits;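 active = activation above the mean of controls blocked by dofetilide plus 5 SD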;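 also: thallium influx through hERG after potassium depolarization seen as dye fluorescence rise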
KCNQ1 block – inhibitors of human KCNQ1 channel, primary screen, cell-based, thallium flux, high-throughput | AID 2642, 2010 | 310,000 compounds, 1.3% hits | B-score at 10 µM | CHO-K1 KCNQ1, FluxOR thallium flux fluorescence; stronger effect = higher value;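 active = compounds whose thallium flux B-score, printed positive for inhibition, exceeds three library SD while starting fluorescence stays within three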;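 also: channel opened by potassium depolarization with thallium stimulus after 20 min compound exposure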
KCNK9 block conf – KCNK9 potassium channel inhibitors, confirmation, HEK293 cells, thallium flux, duplicate; AID 492992, 2010; 4,900 compounds, 43% hits; shares compounds with KCNK9 inh; FluxOR thallium flux fluorescence; inhibition, % at 10 µM;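 active = thallium signal inhibited by more than 5 SD of the compound-free buffer control wells, on both duplicate plates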
Kir2-1 spec – mouse Kir2.1 channel inhibition, confirmation, selectivity assay for KCNK9 modulator project, cell-based, HEK293, thallium flux; Kir2.1 cells, FluxOR thallium flux fluorescence; inhibition, % at 10 µM; 4,900 compounds, 4% hits; shares compounds with KCNK9 inh;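 active = thallium signal drop more than 5 SD beyond the mean of the no-compound control wells, seen in both duplicate plates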;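 also: signal is fluorescence rise after thallium addition divided by baseline fluorescence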
KCNK9 uninduced – thallium flux in non-induced HEK293 cells, confirmation, counter-screen for KCNK9 inhibitor project, cell-based, second counter screen, non-induced KCNK9-HEK293; shares compounds with KCNK9 inh; AID 492997, 2010; FluxOR thallium flux; 4,900 compounds, 40% hits; inhibition, % at 10 µM;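 active = thallium signal drop beyond 5 SD of the untreated control mean, on both duplicate plates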
Of the large screens only hits and unclear results are named; the others gave an inactive call (follow-up assays come after a bar, where shown).

Cc1ccccc1N1CCN(c2ncnc3scc(-c4cccs4)c23)CC1	KCNK9 inh -13.6 | KCNK9 block conf 44.5% | Kir2-1 spec inactive | KCNK9 uninduced inactive
S=C(NC1CCCCC1)N1CCOCCOCCN(C(=S)NC2CCCCC2)CCOCCOCC1	KCNK9 inh -12.5 | KCNK9 block conf 50.0% | Kir2-1 spec inactive | KCNK9 uninduced 33.0%
O=C(N/N=C/c1ccc([N+](=O)[O-])cc1)c1ccc(COc2ccccc2-c2ccccc2)cc1	none
CC(C)(C)c1ccc(S(=O)(=O)NNC(=O)c2cc3ccccc3[nH]2)cc1	none
COc1cc(Cl)ccc1OCc1cc(C(=O)N2C[C@]3(C)C[C@H]2CC(C)(C)C3)no1	none | KCNK9 block conf inactive | Kir2-1 spec inactive | KCNK9 uninduced inactive
CCOc1ccc(NC(=O)CN(C)C(=O)c2c(C)nn(Cc3ccccc3Cl)c2C)cc1OCC	none (no result: KCNK9 inh, KCNQ1 pot, Kir21 block, hERG rescue, KCNQ1 block)
COc1ccc(OC)c(-c2oc3ccccc3c(=O)c2O)c1	none
CCOc1ccc(C2=C(C=Nc3c(C)n(C)n(-c4ccccc4)c3=O)C(c3ccc(F)cc3)c3ccccc3O2)cc1 (stereo not given)	none | KCNK9 block conf inactive | Kir2-1 spec inactive | KCNK9 uninduced inactive
Clc1ccc(-c2nc3ccccc3nc2-c2ccccc2)cc1	none
CC(Sc1nc(-c2ccc(F)cc2)cs1)C(=O)Nc1ccc(Cl)cn1 (stereo not given)	none
CCOC(=O)c1c(C)[nH]c(C)c1C(=O)CSc1nc2ccccc2c(=O)n1-c1ccccc1C	KCNK9 inh -9.6 | KCNK9 block conf 32% | Kir2-1 spec inactive | KCNK9 uninduced 34%
Cc1nc(C)c(-c2nnc(-c3ccc(C(C)(C)C)cc3)o2)cc1C(=O)NN	none
N#C/C(=C\c1ccc(Sc2nc3ccccc3[nH]2)o1)c1ccccc1	KCNQ1 block 13 | KCNK9 block conf inactive | Kir2-1 spec inactive | KCNK9 uninduced inactive
CCCNC(=O)c1c(O)c2cccc3c2n(c1=O)CCC3	none
CC(=O)N1c2c(ccc3ccccc23)C(C)CC12CCCCC2 (stereo not given)	KCNK9 inh -14 | KCNK9 block conf 49% | Kir2-1 spec inactive | KCNK9 uninduced 47%
COc1ccccc1C/C(N)=N/OC(=O)COc1cccc2ccccc12	none | KCNK9 block conf inactive | Kir2-1 spec inactive | KCNK9 uninduced inactive
CSc1ccccc1C(=O)Nc1cc(C)cc(C)c1	none
COCCn1c(-c2ccc(OC)cc2)cnc1N	none
Cc1ccc(C(=O)c2ccccc2C(=O)OCC(=O)N2C(C)CCCC2C)cc1 (stereo not given)	none (no result: KCNK9 inh, KCNQ1 pot, Kir21 block, hERG rescue, KCNQ1 block)
O=C1N=c2ccc(Br)cc2=C1c1sc(=S)n(NS(=O)(=O)c2ccccc2)c1O	none | KCNK9 block conf inactive | Kir2-1 spec inactive | KCNK9 uninduced inactive
CCOC(=O)C1CCN(C2=NC(=O)/C(=C/c3ccc(Cl)cc3)S2)CC1	none
